{"source": "ChEMBL document CHEMBL4513216", "about": "“Probing the Open Global Health Chemical Diversity Library for Multistage-Active Starting Points for Next-Generation Antimalarials” (ACS Infect Dis, 2020)", "experiment": "Toxicity liver stage against HepG2, at 10uM", "assay_type": "cell-based", "parameters": "test concentration 10 uM, cell line HepG2-A16-CD81EGFP", "conditions": "human, HepG2-A16-CD81EGFP cells; read-out: INHIBITION", "in_short": "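Uninfected HepG2-A16-CD81EGFP cells, 3 × 10^3 per well, 1536-well, plated on prespotted compound at 10 μM final, parasite-free screening media added to match infected plates; puromycin 10 μM positive, DMSO 0.5% negative; run in parallel with 48 h PbLuc assay at 37 °C, 5% CO2; viability by CellTiter-Glo luminescence, normalized to controls.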", "data": [{"smiles": "O=C1C[C@H]2[C@@H](CCN2C(=O)c2ccc[nH]2)N1CCN1CCCC1", "values": [{"measurement": "cytotoxicity at 10 µM", "value": -4.28, "unit": "%"}]}, {"smiles": "Cn1nc(C2CCCC2)c(-c2ccc3c(c2)OCO3)c1N", "values": [{"measurement": "cytotoxicity at 10 µM", "value": -51.5, "unit": "%"}]}, {"smiles": "Cc1cc(N(C)C)nc(C2COCCN2Cc2cc(C)on2)n1", "note": "(stereo not given)", "values": [{"measurement": "cytotoxicity at 10 µM", "value": -3.55, "unit": "%"}]}, {"smiles": "C=C(C)COc1ccccc1NC(=O)N1CCOCC(CO)C1", "note": "(stereo not given)", "values": [{"measurement": "cytotoxicity at 10 µM", "value": -1.57, "unit": "%"}]}, {"smiles": "O=C(CCc1ccco1)N1CCCC(n2cccn2)C1", "note": "(stereo not given)", "values": [{"measurement": "cytotoxicity at 10 µM", "value": -8.8, "unit": "%"}]}, {"smiles": "c1cnnc(N2CCCC2CNc2cnc3ccccc3n2)c1", "note": "(stereo not given)", "values": [{"measurement": "cytotoxicity at 10 µM", "value": 1.53, "unit": "%"}]}, {"smiles": "CCc1ccsc1C(=O)N1CCCN(Cc2cscn2)CC1", "values": [{"measurement": "cytotoxicity at 10 µM", "value": -4.77, "unit": "%"}]}, {"smiles": "Cc1ccccc1CN(Cc1ccncc1)CC(C)C", "values": [{"measurement": "cytotoxicity at 10 µM", "value": 11.9, "unit": "%"}]}, {"smiles": "CCc1cnc(CN(C(C)=O)C2CCN(CCS(C)(=O)=O)C2)o1", "note": "(stereo not given)", "values": [{"measurement": "cytotoxicity at 10 µM", "value": -17.8, "unit": "%"}]}, {"smiles": "CC(C)c1nn(C)c(Cl)c1CNCc1ccc2c(c1)OCO2", "values": [{"measurement": "cytotoxicity at 10 µM", "value": -1.77, "unit": "%"}]}, {"smiles": "CC(C)(C)c1cc(=O)n2c(n1)SCC(C(=O)NCc1cccs1)C2", "note": "(stereo not given)", "values": [{"measurement": "cytotoxicity at 10 µM", "value": 12.9, "unit": "%"}]}, {"smiles": "CN1CCC(NC(=O)[C@H]2CC[C@@H]3[C@@H](CCN3c3ncccn3)O2)CC1", "values": [{"measurement": "cytotoxicity at 10 µM", "value": 7.43, "unit": "%"}]}, {"smiles": "COC(=O)C1CCN(C(=O)NCC(C)Cc2cccs2)CC1", "note": "(stereo not given)", "values": [{"measurement": "cytotoxicity at 10 µM", "value": -7.33, "unit": "%"}]}, {"smiles": "Cc1cnccc1N1CCCN(C(=O)CCCn2ccnc2C)CC1", "values": [{"measurement": "cytotoxicity at 10 µM", "value": -5.39, "unit": "%"}]}, {"smiles": "Cc1cc(C)n(C2CCCN(C(=O)c3ccc(NC4CC4)nc3)C2)n1", "note": "(stereo not given)", "values": [{"measurement": "cytotoxicity at 10 µM", "value": 5.25, "unit": "%"}]}, {"smiles": "CC(C)Oc1ncccc1CNC(=O)NC1CCOc2ccccc21", "note": "(stereo not given)", "values": [{"measurement": "cytotoxicity at 10 µM", "value": -3.16, "unit": "%"}]}, {"smiles": "O=C1N(C2CCOCC2)CCCC12CCN(c1ncccc1Cl)C2", "note": "(stereo not given)", "values": [{"measurement": "cytotoxicity at 10 µM", "value": -129, "unit": "%"}]}, {"smiles": "CCCc1nc(C)cc(N2CCC3(CCC(=O)N(CC(N)=O)C3)CC2)n1", "values": [{"measurement": "cytotoxicity at 10 µM", "value": -8.38, "unit": "%"}]}, {"smiles": "CCS(=O)(=O)Cc1nnnn1-c1ccccc1", "values": [{"measurement": "cytotoxicity at 10 µM", "value": 2.7, "unit": "%"}]}, {"smiles": "Cn1cccc1C(=O)NCc1cnc2n1CCN(CC1CC1)C2", "values": [{"measurement": "cytotoxicity at 10 µM", "value": 11.8, "unit": "%"}]}, {"smiles": "CCN1CCN(Cc2c(-c3ccco3)[nH]c3ncccc23)CC1", "values": [{"measurement": "cytotoxicity at 10 µM", "value": -5.91, "unit": "%"}]}, {"smiles": "CCn1cnnc1CNC(=O)N1CCN(c2cccc(C)c2)CC1", "values": [{"measurement": "cytotoxicity at 10 µM", "value": -3.42, "unit": "%"}]}, {"smiles": "CCNC(=O)CN1CCCN(C(=O)C2CCCc3[nH]ncc32)CC1", "note": "(stereo not given)", "values": [{"measurement": "cytotoxicity at 10 µM", "value": 4, "unit": "%"}]}, {"smiles": "O=C1COC2(CCN(Cc3cccs3)CC2)CN1c1ccccc1", "values": [{"measurement": "cytotoxicity at 10 µM", "value": -4.63, "unit": "%"}]}, {"smiles": "CCC(O)CN1CCN(C(=O)CCSC)CC1", "note": "(stereo not given)", "values": [{"measurement": "cytotoxicity at 10 µM", "value": -3.5, "unit": "%"}]}, {"smiles": "COc1ccc(-n2ccc(C(=O)NCCN3CCCCC3)n2)cc1", "values": [{"measurement": "cytotoxicity at 10 µM", "value": -2.87, "unit": "%"}]}, {"smiles": "Cc1cccc(-c2nc(CNC3CCc4ncnn4C3)no2)c1", "note": "(stereo not given)", "values": [{"measurement": "cytotoxicity at 10 µM", "value": -2.09, "unit": "%"}]}, {"smiles": "CCC1C(=O)NCCN1c1ccnc(C(C)(C)C)n1", "note": "(stereo not given)", "values": [{"measurement": "cytotoxicity at 10 µM", "value": -8.37, "unit": "%"}]}, {"smiles": "O=C(c1csc(-c2cccs2)n1)N1CCCC1Cn1cccn1", "note": "(stereo not given)", "values": [{"measurement": "cytotoxicity at 10 µM", "value": -4.69, "unit": "%"}]}, {"smiles": "O=C(O)c1ccccc1C1CCN(Cc2ccc(-c3cc[nH]n3)o2)C1", "note": "(stereo not given)", "values": [{"measurement": "cytotoxicity at 10 µM", "value": -10.2, "unit": "%"}]}, {"smiles": "CN(CCO)Cc1nnc(C2CCN(CC3[C@H]4CNC[C@@H]34)CC2)n1C", "note": "(stereo not given in full)", "values": [{"measurement": "cytotoxicity at 10 µM", "value": -0.517, "unit": "%"}]}, {"smiles": "Cc1nn(CCC#N)c(C)c1CCC(=O)N(C)Cc1ccsc1", "values": [{"measurement": "cytotoxicity at 10 µM", "value": -3.57, "unit": "%"}]}, {"smiles": "COc1ccccc1OCC(=O)NS(=O)(=O)c1ccccc1F", "values": [{"measurement": "cytotoxicity at 10 µM", "value": -18, "unit": "%"}]}, {"smiles": "CN(CCCNC(=O)c1cccc(OCC(N)=O)c1)CC(F)(F)F", "values": [{"measurement": "cytotoxicity at 10 µM", "value": -10.4, "unit": "%"}]}, {"smiles": "CCOc1ccccc1C1=CCN(C(=O)C2CCN(C)C(=O)C2)CC1", "note": "(stereo not given)", "values": [{"measurement": "cytotoxicity at 10 µM", "value": 2.58, "unit": "%"}]}, {"smiles": "CCOCCc1nc(-c2cnn3c(C)cc(C)nc23)no1", "values": [{"measurement": "cytotoxicity at 10 µM", "value": 3.53, "unit": "%"}]}, {"smiles": "CN1C[C@@H](C(=O)NC(C)(C)C)[C@@]2(COc3ccc(F)cc3C2=O)C1", "values": [{"measurement": "cytotoxicity at 10 µM", "value": 1.5, "unit": "%"}]}, {"smiles": "Cc1ccc(CN2CCN(CC(=O)N(C)C)[C@@H]3CS(=O)(=O)C[C@@H]32)cc1C", "values": [{"measurement": "cytotoxicity at 10 µM", "value": 1.18, "unit": "%"}]}, {"smiles": "O=C(N1CCCC1)N1Cc2nccn2CC(Cn2ncccc2=O)C1", "note": "(stereo not given)", "values": [{"measurement": "cytotoxicity at 10 µM", "value": 3.39, "unit": "%"}]}, {"smiles": "CC(C)NC(=O)c1ccc2c(c1)nc1n2CCN(Cc2ccccc2)C1", "values": [{"measurement": "cytotoxicity at 10 µM", "value": 6.61, "unit": "%"}]}, {"smiles": "COCC(=O)N1CCCC2(CCN(CCN3CCCC3)CC2)C1", "values": [{"measurement": "cytotoxicity at 10 µM", "value": 4.71, "unit": "%"}]}, {"smiles": "Cc1noc(C)c1CCCNC(=O)Nc1ccc2c(c1)COC2", "values": [{"measurement": "cytotoxicity at 10 µM", "value": 3.27, "unit": "%"}]}, {"smiles": "CCOc1cccc(NC(=O)c2cc[nH]n2)n1", "values": [{"measurement": "cytotoxicity at 10 µM", "value": 3.51, "unit": "%"}]}, {"smiles": "CC(=O)N1CCC(c2cccc(-c3cccc(C(=O)O)c3)n2)CC1", "values": [{"measurement": "cytotoxicity at 10 µM", "value": -0.0353, "unit": "%"}]}, {"smiles": "Cc1ncccc1O[C@H]1CCN(C(=O)Cc2cccs2)CC[C@@H]1O", "values": [{"measurement": "cytotoxicity at 10 µM", "value": 5.92, "unit": "%"}]}]}
